Entries after “also recorded” stand apart in the source; their conditions may differ.
Tests used:
20S proteasome = 20S proteasome activity assay; type: biochemical; conditions: 10 μM inhibitor, 37°C, 90 m
Procedure, shortened: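 Recombinant 20S proteasome with an AMC-linked peptide substrate that fluoresces on cleavage. Substrate dilution of 1:200 was chosen from an AMC standard curve. Test compound at 10 μM or DMSO control was mixed with enzyme and substrate and incubated 90 min at 37°C. Fluorescence was read at 380/460 nm and normalized to DMSO, with MG-132 as reference inhibitor.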

FOXM1 in MCF-7 cells = assay: Western blot of total lysate and chromatin fraction of treated MCF-7 cells; type: cell-based, human; conditions: 6 h, 20 μM
Procedure, shortened: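 MCF-7 cells were treated 6 h with test compound or DMSO. Whole-cell RIPA lysates and isolated chromatin pellets (sonicated in Laemmli buffer) ran on 8–16% Tris-glycine gels. Blots were probed overnight at 4°C with anti-FOXM1 (1:1000), actin (1:5000) or histone H3 (1:10000), then with IR-dye secondaries. FOXM1 was quantified relative to actin (lysate) or H3 (chromatin).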

[1] = test system: MCF-7 breast cancer cells; assay: 72 h growth inhibition in MCF-7 cells; type: cell-based; conditions: Homo sapiens, MCF7, 72 h, read-out: GI50 (50% growth inhibition)
Procedure, shortened: (§1)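 Cell lines came from ECACC. MCF-7 and MDA-MB-231 were grown in DMEM + 10% FBS, and PEO-1 in RPMI + 10% FBS. Cells were exposed to test compound for 72 h. GI50 is the concentration giving 50% growth inhibition.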

[2] = test system: genes with FOXM1 promoter occupancy (ENCODE ChIP-seq, MCF-7); type: cell-based, human; conditions: ENCODE ChIP-seq datasets
Procedure, shortened: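 Differentially expressed genes at 3 h were defined as FDR < 0.01 and logFC > 0.3 […]. ENCODE FOX-family ChIP-seq peaks (MACS) shared by both duplicates were mapped to promoters (−2000 to +100 bp of TSS). Proportions were compared by chi-squared test. Temporal clusters came from fuzzy c-means (9 clusters, fuzzification 1.35) on 1552 genes with abs(logFC) > 0.75.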

[3] = test system: PEO-1 ovarian cancer cells; assay: Cell viability assay, PEO-1 cells; type: cell-based; conditions: Homo sapiens, PEO1, 72 h
Procedure, shortened: as §1

[4] = test system: FOXM1 target gene transcripts in MCF-7 cells; assay: RNA-seq differential expression in MCF-7 cells; type: cell-based, human; conditions: 6 h
Procedure, shortened: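 MCF-7 cells were treated for 3, 6 or 9 h, in three replicates per time point, against 0 h controls. TruSeq libraries gave 100-nt single-end reads, which were adapter/quality trimmed, aligned to hg19 and counted per gene. Differential expression used the edgeR exact test with library-size (CPM) normalization, and FDR < 0.01 counted as significant.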

[5] = test system: MDA-MB-231 ER-negative breast cancer cells; assay: Cell viability assay, MDA-MB-231 cells; type: cell-based; conditions: Homo sapiens, MDA-MB-231, 72 h
Procedure, shortened: as §1

[6] = test system: FOXM1 occupancy at CCNB1 and CDC25B gene promoters; assay: FOXM1 ChIP followed by qRT-PCR in MCF-7 cells; type: cell-based, human; conditions: 6 h treatment
Procedure, shortened: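 MCF-7 cells at 70% confluence were treated 6 h with test compound or DMSO. Cells were crosslinked with 1% formaldehyde 10 min at RT, quenched with glycine, lysed and sonicated. Immunoprecipitation used 3 μg rabbit polyclonal anti-FOXM1 on protein-A beads overnight, with elution at 65°C for 16 h. SYBR qPCR (40 cycles) amplified CDC25B and CCNB1 promoters. Enrichment was normalized to a cyclin D1 intergenic control region.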

[7] = test system: CDC25B expression in MDA-MB-231 cells; assay: CDC25B expression in MDA-MB-231 cells; type: cell-based, human; conditions: 3 h treatment
Procedure, shortened: (§2)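 MDA-MB-231 (DMEM + 10% FBS) or PEO-1 (RPMI + 10% FBS) cells were exposed to test compound for 3 h. CDC25B transcript was measured by qRT-PCR with commercial gene-specific primer sets, with ACTB and YWHAZ primer sets also run.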

[8] = test system: CDC25B expression in PEO-1 cells; assay: CDC25B expression in PEO-1 cells; type: cell-based, human; conditions: 3 h treatment
Procedure, shortened: as §2

[9] = target: T1, FOXM1 DBD-DNA interaction (Homo sapiens, UniProt Q08050); assay: EMSA displacement of FOXM1 DBD-DNA interaction; type: binding
T1 sequence (Q08050 222-360): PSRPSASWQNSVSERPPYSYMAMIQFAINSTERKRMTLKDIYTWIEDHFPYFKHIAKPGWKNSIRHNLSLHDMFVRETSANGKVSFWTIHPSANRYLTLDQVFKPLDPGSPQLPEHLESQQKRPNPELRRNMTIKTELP
Procedure, shortened: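 The DNA-binding domain of human FOXM1c was expressed as a GST fusion in E. coli BL21(DE3), induced with 1 mM IPTG at 18°C overnight. DBD (750 nM final) was preincubated with test compound 1.5 h at RT. FAM-labelled 16-bp consensus dsDNA (15 nM final) was added for 15 min. Samples ran on 6% retardation gels and were imaged by fluorescence.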

FOXM1 DBD (GST fusion) [10] = target: T2, FOXM1 DBD (GST fusion) (Homo sapiens, UniProt Q08050 222-360); assay: fluorescence polarization
T2 sequence: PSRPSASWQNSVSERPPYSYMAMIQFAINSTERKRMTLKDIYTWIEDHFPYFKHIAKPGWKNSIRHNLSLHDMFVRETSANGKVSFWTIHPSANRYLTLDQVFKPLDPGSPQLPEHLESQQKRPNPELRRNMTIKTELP

FOXM1 DBD (GST fusion) [11] = target: T2, FOXM1 DBD (GST fusion); assay: EMSA
FOXM1 DBD (GST fusion) [12] = target: T2, FOXM1 DBD (GST fusion); assay: fluorescence polarization; remark: listed apart in the source
[13] = target: T3, FOXM1 full length (FOXM1c, GST fusion) (Homo sapiens, UniProt Q08050 1-763); assay: fluorescence polarization
T3 sequence: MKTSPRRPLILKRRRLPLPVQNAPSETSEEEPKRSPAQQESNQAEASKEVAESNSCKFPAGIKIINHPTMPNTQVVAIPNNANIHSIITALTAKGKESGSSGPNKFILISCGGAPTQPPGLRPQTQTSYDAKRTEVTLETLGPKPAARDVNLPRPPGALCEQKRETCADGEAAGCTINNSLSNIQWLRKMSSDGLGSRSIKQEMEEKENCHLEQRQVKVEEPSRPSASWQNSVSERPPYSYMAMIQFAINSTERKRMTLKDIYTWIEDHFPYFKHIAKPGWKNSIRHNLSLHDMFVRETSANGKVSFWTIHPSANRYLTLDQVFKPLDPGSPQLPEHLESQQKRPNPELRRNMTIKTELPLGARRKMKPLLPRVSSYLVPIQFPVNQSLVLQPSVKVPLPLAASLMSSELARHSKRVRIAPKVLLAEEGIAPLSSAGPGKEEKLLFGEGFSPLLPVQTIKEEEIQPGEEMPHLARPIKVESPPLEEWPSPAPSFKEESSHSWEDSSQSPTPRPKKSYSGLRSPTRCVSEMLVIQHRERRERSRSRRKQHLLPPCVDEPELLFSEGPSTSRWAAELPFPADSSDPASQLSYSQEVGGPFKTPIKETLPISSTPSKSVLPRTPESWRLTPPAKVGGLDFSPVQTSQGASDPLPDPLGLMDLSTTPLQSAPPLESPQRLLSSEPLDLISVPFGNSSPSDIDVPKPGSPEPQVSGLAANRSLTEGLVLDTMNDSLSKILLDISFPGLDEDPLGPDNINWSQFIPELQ

FOXM1 DBD (GST fusion) [14] = target: T2, FOXM1 DBD (GST fusion); assay: competition

## Nc1c(C(=O)Nc2ccc(F)cc2)sc2nc(-c3cccs3)cc(C(F)(F)F)c12 [FDI-6, 3-amino-N-(4-fluorophenyl)-6-(thiophen-2-yl)-4-(trifluoromethyl)thieno[2,3-b]pyridine-2-carboxamide]
20S proteasome
  inhibition of the 20S proteasome: did not inhibit; also recorded: inactive
FOXM1 in MCF-7 cells; MCF-7 cells, normalized to Histone H3
  decrease of chromatin bound FOXM1: ~50%
FOXM1 in MCF-7 cells; MCF-7 total lysate, normalized to Actin
  overall amount of FOXM1 protein: unaffected
[1]
  GI50: 18000 ± 3000 nM
[2]
  enrichment of differentially expressed genes for promoter occupancy of other FOX transcription factors (FOXA1, FOXA2, FOXP2): did not show enrichment
[3]
  GI50: 18100 nM
[4]
  AURKA transcript change: −0.83 log2 fold change
  CCNA2 transcript change: −0.65 log2 fold change
  CCNB1 transcript change: −0.86 log2 fold change
  CDKN3 transcript change: −0.739 log2 fold change
  CENPA transcript change: −0.61 log2 fold change
  KIF20A transcript change: −1.22 log2 fold change
  NEK2 transcript change: −0.86 log2 fold change
  PLK1 transcript change: −0.92 log2 fold change
[5]
  GI50: 21800 nM
[6]
  change in FOXM1 occupancy at CCNB1 gene promoter: −0.68 log2 fold
  change in FOXM1 occupancy at CDC25B gene promoter: −0.64 log2 fold
[7]
  CDC25B expression: down-regulates
[8]
  CDC25B expression: down-regulates
[9]
  IC50: 22500 ± 12300 nM

## C=C(NC(=O)C(=C)NC(=O)c1csc(C2=N[C@@H]3c4csc(n4)[C@H]4NC(=O)c5csc(n5)[C@H]([C@](C)(O)[C@@H](C)O)NC(=O)[C@H]5CSC(=N5)/C(=C/C)NC(=O)[C@H]([C@@H](C)O)NC(=O)c5csc(n5)[C@]3(CC2)NC(=O)[C@H](C)NC(=O)C(=C)NC(=O)[C@H](C)NC(=O)[C@H]([C@@H](C)CC)N[C@@H]2C=Cc3c([C@H](C)O)cc(nc3[C@H]2O)C(=O)O[C@@H]4C)n1)C(N)=O [thiostrepton, reference compound]
[1]
  GI50: 2700 nM
[9]
  IC50: 45000 ± 16400 nM

B1: FOXM1 consensus DNA probe, 16 bp (dsDNA)
DNA 1: AAACAAACAAACAATC
DNA 2: GATTGTTTGTTTGTTT
FOXM1 DBD (GST fusion) [10]
  Kd: 224 ± 30 nM
FOXM1 DBD (GST fusion) [11]
  Kd: 301 ± 21 nM
FOXM1 DBD (GST fusion) [12]
  Kd: 158 nM
[13]
  Kd: 300 ± 64 nM

B2: unlabeled FOXM1 consensus DNA, 16 bp (dsDNA)
DNA 1: AAACAAACAAACAATC
DNA 2: GATTGTTTGTTTGTTT
FOXM1 DBD (GST fusion) [14]
  IC50: 57 ± 5 nM

Source: PMC4258842 (Nature communications, 2014)
